The values that follow come from ChEMBL document CHEMBL3585337, “Selective inhibition of prolyl 4-hydroxylases by bipyridinedicarboxylates” (Bioorg Med Chem, 2015).

The source made the active and inactive calls. The rule behind the calls is not given here.

In test [1] the target is Egl nine homolog 1 (Homo sapiens) (UniProt Q9GZT9). As to the kind of experiment: Inhibition of N-terminal hexa-histidine tagged human PHD2 (181 to 426 amino acids) at 10 uM pre-incubated for 2 mins followed by alpha-ketoglutarate addition using HIF1alpha peptide (556 to 574 amino acids) and 50 uM FeSO4 by RP-HPLC method. An outline of the steps: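 5 µM NHis6-PHD2(181–426) in Tris-HCl pH 7.8 with 50 µM HIF-1α(556–574) peptide, 1 mg/mL BSA, 0.3 mg/mL catalase, 2 mM ascorbate, 1 mM DTT. Started with 35 µM α-ketoglutarate, 10 min at 30 °C, quenched by 60 s boiling. Conversion by C18 HPLC at 218 nm, relative to no-inhibitor control; three independent experiments.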
Sequence of Egl nine homolog 1 (Homo sapiens) (Q9GZT9 2-426 limits assumed): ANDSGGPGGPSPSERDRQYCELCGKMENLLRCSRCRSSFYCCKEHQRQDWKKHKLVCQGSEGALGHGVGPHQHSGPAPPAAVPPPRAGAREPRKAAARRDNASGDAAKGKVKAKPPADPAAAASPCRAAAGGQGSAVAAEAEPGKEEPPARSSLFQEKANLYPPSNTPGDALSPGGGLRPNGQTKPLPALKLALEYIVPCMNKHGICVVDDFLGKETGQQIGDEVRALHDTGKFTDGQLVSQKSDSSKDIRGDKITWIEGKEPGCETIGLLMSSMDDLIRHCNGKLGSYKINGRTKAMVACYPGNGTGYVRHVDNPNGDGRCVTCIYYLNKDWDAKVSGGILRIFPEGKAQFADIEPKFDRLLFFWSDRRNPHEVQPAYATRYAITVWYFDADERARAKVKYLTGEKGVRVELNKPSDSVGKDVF

Test [2] is described as follows: Inhibition of human collagen prolyl 4-hydroxylase.
The target of test [3] is T1, Prolyl 4-hydroxylase subunit alpha-1 (Homo sapiens, UniProt P13674). Put plainly: Inhibition of human recombinant CP4H1 expressed in Escherichia coli Origami B(DE3) at 10 uM pre-incubated for 2 mins followed by alpha-ketoglutarate addition using dansylGlyProProGlyOEt substrate in Tris-HCl buffer at pH 7.8 at 30 degC by HPLC method.
T1 sequence (P13674 whole entry): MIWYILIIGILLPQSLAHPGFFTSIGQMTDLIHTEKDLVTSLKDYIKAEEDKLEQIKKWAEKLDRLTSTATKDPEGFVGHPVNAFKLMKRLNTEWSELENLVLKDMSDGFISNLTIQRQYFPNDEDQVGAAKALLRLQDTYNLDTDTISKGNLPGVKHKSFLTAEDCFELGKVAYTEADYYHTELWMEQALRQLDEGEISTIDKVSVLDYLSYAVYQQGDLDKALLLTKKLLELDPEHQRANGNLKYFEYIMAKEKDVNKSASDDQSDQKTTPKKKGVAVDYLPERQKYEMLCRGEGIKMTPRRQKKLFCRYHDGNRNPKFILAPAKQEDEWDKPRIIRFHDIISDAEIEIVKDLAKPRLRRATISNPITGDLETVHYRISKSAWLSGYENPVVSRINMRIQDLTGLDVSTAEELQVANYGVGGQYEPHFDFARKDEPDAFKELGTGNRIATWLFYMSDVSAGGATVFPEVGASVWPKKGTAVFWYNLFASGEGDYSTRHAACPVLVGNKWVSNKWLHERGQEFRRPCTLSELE
Test [4] concerns the target T1, Prolyl 4-hydroxylase subunit alpha-1. Put plainly: Inhibition of human recombinant CP4H1 expressed in Escherichia coli Origami B(DE3) pre-incubated for 2 mins followed by alpha-ketoglutarate addition using dansylGlyProProGlyOEt substrate in Tris-HCl buffer at pH 7.8 at 30 degC by HPLC method.
Test [5] shares this target. As to the kind of experiment: Inhibition of human recombinant CP4H1 expressed in Escherichia coli Origami B(DE3) pre-incubated for 2 mins followed by alpha-ketoglutarate addition using dansylGlyProProGlyOEt substrate in Tris-HCl buffer at pH 7.8 at 30 degC by HPLC based Cheng-Prussoff equation method.
Test [6] is described as follows: Binding affinity to Fe(2) assessed as half maximal concentration required for binding 20 uM Fe(2) in pH 7.0 sodium phosphate buffer. An outline of the steps: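 Ligand at 3–500 µM in 10 mM sodium phosphate pH 7.0, started by adding freshly made FeSO4 (20 µM). Equilibrated 15 min, then absorbance read at complex λmax with the no-ligand blank subtracted. Absorbance plotted against log ligand, and Fe20-EC50 taken by sigmoidal non-linear regression. Triplicate; mean ± SE.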

The nature of test [7]: Binding affinity to Fe(2) assessed as Fe(compound)2+/3 complex formation at 150 uM in Tris buffer at pH 7.8 at 30 degC. A digest of the protocol:
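Assay buffer: 50 mM Tris-HCl pH 7.8, 1% w/v BSA, 100 µg/mL catalase, 2 mM sodium ascorbate, 100 µM AKG, 100 µM DTT, 50 µM FeSO4. Incubated at 30 °C with or without ligand (150 µM). Fe(ligand)3 2+ complex detected by UV–Vis spectrophotometry.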

Regarding `O=C(O)CNC(=O)C(=O)O`, in test [1], the inhibition (commonly the percentage by which the read-out fell short of the control) was “Active”.

On to `O=C(O)c1ccc(C(=O)O)nc1` [PYRIDINE-2,5-DICARBOXYLIC ACID], for which the results for the Ki in test [2] and in test [5] were 0.8 µM and 2.6 µM, respectively. The inhibition result in test [3] is “Active”. Moreover, in test [4], the 50% inhibitory concentration (IC50) (in general, the point on the concentration scale where inhibition reaches its midpoint) is 15 µM. Moreover, the inhibition entry in test [1] was “inactive”.

As for `O=C(O)c1ccnc(-c2cccc(C(=O)O)n2)c1`, the concentration giving a half-maximal response (EC50) (as a rule, the concentration that produces a half-maximal response) in test [6] (read-out: EC50) worked out at 26 µM. Besides, the inhibition result in test [1] is “inactive”.

As for `O=C(O)c1ccc(-c2cccc(C(=O)O)n2)nc1`, the EC50 in test [6] (read-out: EC50) was 27 µM. The inhibition result in test [1] was “inactive”.

For `O=C(O)c1ccnc(-c2cc(C(=O)O)ccn2)c1`, the 50% effective concentration (EC50) in test [6] (read-out: EC50) turned out to be 38 µM. In addition, the outcome in test [7] was Active. Moreover, the inhibition result in test [3] and in test [1] was “Active” in each case.

For `O=C(O)c1ccc(-c2ccc(C(=O)O)cn2)nc1`, the EC50 in test [6] (read-out: EC50) came out at 112 µM. Further, the outcome in test [7] was Active. Also, in test [4], the IC50 worked out at 0.84 µM. In addition, in test [5], the inhibitory constant (Ki) (as a rule, the equilibrium dissociation constant of an inhibitor or competing ligand from its target) was determined as 0.14 µM. In addition, the inhibition result in test [1] was “inactive”.

Regarding `O=C(O)c1cccnc1-c1ncccc1C(=O)O`, in test [6], the concentration giving a half-maximal response (EC50) result is “Not Active”.

As to `c1ccc(-c2ccccn2)nc1`, the half-maximal effective concentration (EC50) in test [6] (read-out: EC50) came out at 43 µM. The result in test [7] was Active. In addition, the inhibition result in test [3] was “inactive”.

On to `O=C(O)c1cccc(-c2cccc(C(=O)O)n2)n1`, for which the half-maximal effective concentration (EC50) entry in test [6] was “Not Active”. For the same compound, in test [1], the inhibition entry is “inactive”.

For `O=C(O)c1ccc(-c2cc(C(=O)O)ccn2)nc1`, the EC50 in test [6] (read-out: EC50) was 78 µM. In addition, the outcome in test [7] was Active. The inhibition in test [3] is > 90%. The IC50 in test [4] was determined as 1.2 µM. The Ki in test [5] was determined as 0.2 µM. For the same compound, the inhibition result in test [1] was “Active”.

Consider `O=C(O)c1ccnc(C(=O)O)c1`, for which the inhibition result in test [1] was “Active”.
